# Compound activity (PubChem)
# FAS-TE inh = FAS thioesterase domain inhibitors, primary screen, biochemical, fluorescence intensity, uHTS. Fatty acid synthase (Homo sapiens), P49327. recombinant FAS-TE, OMFH fluorogenic substrate, fluorescence endpoint. inhibition, % at 15 µM. hit rate 0.67% among 360,000. AID 602261, 2012;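 active = compounds whose normalised, plate-corrected inhibition of enzyme fluorescence in the single-dose primary screen is 50% or more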;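 also: 0% = DMSO with enzyme and 100% = substrate without enzyme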
# iPSC survival up = enhancers of single-cell hiPSC survival, primary screen, ATPlite luminescence | 100% = ROCK inhibitor wells, 0% = DMSO | survival enhancement, % at 20 µM | hit rate 0.044% among 360,000 | AID 602274, 2012; in the data active = survival enhancement above about 18%;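 also: cells exposed to compounds for 16 hours before the ATP read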
# SENP1 inh = human SENP1 catalytic domain inhibitors, primary screen, biochemical, FRET, uHTS | hit rate 0.21% among 360,000 | recombinant SENP1 catalytic domain, CyPet-SUMO1-YPet FRET cleavage | AID 624204, 2012 | Sentrin-specific protease 1 (Homo sapiens), Q9P0U3 | inhibition, % at 10 µM;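 active = inhibition at least 30% at 10 µM, raw YFP signal under a set limit, fluorescence ratio 0.5 to 1.5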;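 also: 0% = enzyme with DMSO and 100% = no enzyme wells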
# Target sequence (Q9P0U3 419-644 limits assumed): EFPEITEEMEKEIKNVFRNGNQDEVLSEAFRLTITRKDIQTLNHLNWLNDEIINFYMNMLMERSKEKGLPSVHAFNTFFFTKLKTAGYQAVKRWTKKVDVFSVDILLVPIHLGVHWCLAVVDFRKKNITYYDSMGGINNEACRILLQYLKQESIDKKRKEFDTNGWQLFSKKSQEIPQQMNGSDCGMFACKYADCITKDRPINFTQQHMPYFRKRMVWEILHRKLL
#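 system = hSENP1 catalytic domain, recombinant | reagent = SFCypet-SUMO1-SFYpet substrate at 25 nM | doses = one dose per compound, 10 µM, 0.5% DMSO | incubation = enzyme reaction for 50 min at room temperature, dark | measured by = FRET, CFP and YFP emission | controls = no-enzyme low, enzyme-DMSO high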
# ABCB6 inh 2 = ABCB6 transporter inhibitors, primary screen, K562-ABCB6 cells, flow cytometry, MLPCN library; K562-ABCB6 porphyrin accumulation, 1 h; hits give low values; ATP-binding cassette sub-family B member 6 (Homo sapiens), Q9NP58; fluorescence ratio to DMSO, % at 10 µM; hit rate 0.19% among 360,000;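 active = fluorescence ratio to DMSO below 75%, the collection mean minus 3 SD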;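 also: signal is porphyrin accumulated inside mitochondria; 100% equals median channel fluorescence of DMSO control wells; lower ratio means ABCB6 inhibition with less porphyrin fluorescence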
# FAS-TE inh conf = FAS thioesterase domain inhibitors, confirmation, biochemical, fluorescence intensity, single concentration. shares compounds with FAS-TE inh. recombinant FAS-TE, OMFH fluorogenic substrate. inhibition, % at 15 µM. hit rate 45% among 2,300. AID 624325, 2012;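 active = compounds inhibiting the enzyme by at least 50% at 15 µM in any one of the replicates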;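 also: 0% = enzyme with DMSO only and 100% = wells lacking enzyme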
# Numbers without * were called inactive; / = no result given. This is a sample that favours compounds with a hit; in the whole collection about 1.1% have one here.
SMILES,FAS-TE inh,iPSC survival up,SENP1 inh,ABCB6 inh 2,FAS-TE inh conf
Cc1csc(N(C(=O)c2ccc(S(=O)(=O)N(C)C)cc2)c2ccccc2)n1,-4,-3,-2,88,/
CC1CCCCN1C(=O)COC(=O)c1cc([N+](=O)[O-])ccc1N1CCOCC1 (stereo not drawn),54*,0,0,101,57*
COc1ccc([N+](=O)[O-])cc1NC(=O)CSc1ccc2ccccc2c1,55*,0,3,100,44
COC(=O)C1=CN(Cc2ccccc2)C=C(C(=O)OC)C1c1cc(F)ccc1F,24,2,-158,96,/
Cc1ccc(S(=O)(=O)N2C[C@H]3[C@H]4C(=O)N(C)C(=O)[C@H]4CC(=O)[C@H]3[C@@H]2c2ccccc2F)cc1,-12,0,1,97,/
Cc1cc(C)c([N+](=O)[O-])cc1NCC(=O)N1CCN(c2ccccc2)CC1,78*,0,2,123,66*
CC1(C)CC(=O)C(N=Nc2ccc(F)cc2)=C(O)C1,-3,-1,1,94,/
COc1ccc2c(c1)c(=O)oc1cc(OCC(=O)N3CCCC(C)C3)ccc12 (stereo not drawn),9,5,0,191,/
CC[C@H](C)[C@H]1CNC(=S)N1CC1CCN(CCC23CC4CC(CC(C4)C2)C3)CC1,-12,-5,-2,93,/
Cc1ccc(C(=O)Nc2cc([N+](=O)[O-])ccc2C)cc1,47,-2,-1,97,/
COc1ccc([N+](=O)[O-])cc1NC(=O)C1(c2ccccc2)CCOCC1,51*,1,2,90,53*
N/C(=N\OC(=O)CCC1CCCC1)c1cccc([N+](=O)[O-])c1,62*,-1,4,101,66*
O=C(O)C(C(O)c1ccc([N+](=O)[O-])cc1)[n+]1ccccc1 (stereo not drawn),-6,-1,3,101,/
CCCCn1c(=NC(C)=O)c(C#N)cc2c(=O)n3cccc(C)c3nc21,50*,0,-33,101,32
CN(C)CCNC(=O)CN1C(=O)CSc2ccc(S(=O)(=O)N3CCCCC3)cc21,-2,-1,-1,98,/
O=C(NCCCCc1ccccc1)c1cccc([N+](=O)[O-])c1,54*,-2,3,99,65*
O=[N+]([O-])c1ccc(S(=O)(=O)NN=Cc2ccc(Cl)c(Cl)c2)cc1,81*,-3,2,99,89*
CCN1C(=O)[C@@H]2[C@@H](c3ccc(-c4ccc(OC)cc4)c(OC)c3)N3CCCC[C@@]3(C(=O)OC)[C@@H]2C1=O,51*,-2,-3,97,-4
Nc1ccc(N2CCCCC2)c2nonc12,-10,0,13,106,/
Cc1cccc(C)c1NC1=C(Cl)C(=O)OC1OC(=O)c1ccccc1 (stereo not drawn),64*,0,0,101,29*
Cc1ccc(C(=O)CN(C(=O)c2ccc(Cl)c(Cl)c2)N2C(=O)C3C4C=CC(C4)C3C2=O)cc1 (stereo not drawn),61*,0,3,95,30
CC(=O)c1ccc(NC(=O)CCn2c(=S)oc3ccccc32)cc1,10,1,2,96,/
Cc1nc(/C=C\C(=O)O)c2cc(C)oc2n1,-4,2,1,97,/
O=C(Nc1ccc(S(=O)(=O)N2CCOCC2)cc1)c1cc([N+](=O)[O-])ccc1Cl,65*,0,0,101,42
CN1N=C(C(=O)N2CCCC(N3CCN(c4ccc(F)cc4)CC3)C2)CCC1=O (stereo not drawn),-4,0,0,94,/
SMILES,FAS-TE inh,iPSC survival up,SENP1 inh,ABCB6 inh 2,FAS-TE inh conf
OCC[C@H]1C[C@@H](O)[C@H](O)[C@]2(OCCc3ccccc32)O1,-16,1,2,98,/
CCCNC(=O)/C(=C/c1cn(S(=O)(=O)N(C)C)c2ccccc12)NC(=O)c1ccc(OC)cc1,81*,-1,-3,96,88*
COc1ccc(CN(C)S(=O)(=O)c2ccc3c(c2)OCCO3)cc1,18,0,-1,98,/
CCOC(=O)C1CCN(c2nc3c(C)cccn3c(=O)c2/C=C(\C#N)S(=O)(=O)c2ccccc2)CC1,65*,-1,-36,99,5
COc1cc(OC)c(N(C)S(=O)(=O)c2cccc(C(=O)OCC(=O)c3c[nH]c4ccccc34)c2)cc1Cl,36,0,-3,93,/
Cc1ccc(NC(=O)CCNC(=O)c2ccc([N+](=O)[O-])cc2)cc1C,64*,0,2,456,69*
O=C(O)CC(NC(=O)C(c1ccccc1)c1ccccc1)c1cccc([N+](=O)[O-])c1 (stereo not drawn),52*,4,4,98,64*
Cc1cccc(N2CCN(CC(O)COCc3cccs3)CC2)c1C (stereo not drawn),-4,3,0,97,/
CS(=O)(=O)c1ncc(Cl)c(C(=O)Nc2ccc3ccccc3c2)n1,57*,-4,2,98,33
O=[N+]([O-])c1ccc(Cl)c(/C=N/Nc2nc(N3CCOCC3)nc(N3CCOCC3)n2)c1,51*,-1,1,99,5
COc1ccc([N+](=O)[O-])cc1NC(=O)C(C)NNC(=O)c1cccc([N+](=O)[O-])c1 (stereo not drawn),56*,0,2,92,53*
COc1cc(Cl)ccc1OCc1cc(C(=O)N(C)CC2CCCCO2)no1 (stereo not drawn),3,0,0,95,/
CC(=O)Nc1ccc(S(=O)(=O)NN=Cc2ccc(Cl)c(Cl)c2)cc1,-2,-3,1,94,/
CCOc1ccc(NC(=O)CN2C(=O)CSc3ccc(S(=O)(=O)N4CCCC4)cc32)cc1,30,0,-1,92,/
CC(C)C[C@@]12C(=O)N(c3ccc(Br)cc3)C(=O)N1[C@H](c1ccc(Br)cc1)[C@@H]1C(=O)N(C(C)(C)C)C(=O)[C@@H]12,75*,-6,1,99,39*
Cc1ccc(NC(=O)CN2C(=O)CSc3ccc(S(=O)(=O)N4CCCCC4)cc32)cc1,56*,-1,1,97,42*
CN(C(=O)CCc1nc2ccccc2c(=O)[nH]1)C1CCS(=O)(=O)C1 (stereo not drawn),-6,0,-1,100,/
COCCn1c(SCc2cccc([N+](=O)[O-])c2)nc2ccccc2c1=O,51*,0,1,93,12
N/C(=N\OC(=O)CC1CCCCC1)c1ccc([N+](=O)[O-])cc1,2,-1,3,100,/
CC(=O)NNc1nc(-c2ccc(C)cc2)cs1,-9,1,0,103,/
Cc1ccc([N+](=O)[O-])cc1NC(=O)CN(C(=O)c1ccc(Cl)cc1)C1CCCCC1,86*,-1,5,90,91*
O=C(c1cc2cc(Cl)ccc2o1)N1CCCCCC1,5,1,0,99,/
